Source: PMC5237703 (Acta Pharmaceutica Sinica. B, 2016)
Like-named read-outs stand apart in the source and are kept apart here.

Experiments:
[1] = system: prostatic cancer cell line DU-145; assay: MTT cytotoxicity assay, DU-145; type: cell-based; details: read-out: IC50 Prostate DU-145
Summary of the method: (§1)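 Cells grown as adherent monolayers in DMEM with 10% FBS at 37 °C under humidified 5% CO2. Cells were trypsin-harvested and seeded at 5×10^3 per well, then graded concentrations of test compound were added for 72 h. MTT (4 mg/mL solution) was added for 4 h, formazan dissolved in DMSO and A570 read. IC50 derived from percent survival; mean ± SD, 2–3 experiments in triplicate.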

[2] = system: K562 (myelogenous leukemia); assay: MTT cytotoxicity assay, K562; type: cell-based, human; details: read-out: IC50 Blood K562
Summary of the method: (§2)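 Media: EMEM for MCF-7, McCoy's 5a for SaOS-2, RPMI-1640 for K562, each with NaHCO3, sodium pyruvate, 10% fetal calf serum and 1% penicillin/streptomycin. Culture at 37 °C, humidified 5% CO2. Seeded 5×10^3 cells/well and exposed to graded test compound for 72 h. MTT for 4 h, DMSO solubilisation, A570. IC50 from percent survival; mean ± SD, 2–3 experiments in triplicate.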

[3] = system: breast carcinoma cell line MDA-MB-231; assay: MTT cytotoxicity assay, MDA-MB-231; type: cell-based; details: read-out: IC50 Breast MDAMB-231
Summary of the method: as §1

[4] = system: human embryonic kidney cells HEK293; assay: MTT cytotoxicity assay, HEK293; type: cell-based; details: read-out: IC50 Normal HEK293
Summary of the method: as §1

[5] = system: colon carcinoma cell line HCT-15; assay: MTT cytotoxicity assay, HCT-15; type: cell-based; details: read-out: IC50 Colon HCT15
Summary of the method: as §1

COX-1 = biological target: T1, COX-1 (Ovis aries, UniProt P05979); assay: COX-1 inhibition, chromogenic TMPD oxidation assay; type: biochemical, Ram
T1 sequence (P05979 25-600): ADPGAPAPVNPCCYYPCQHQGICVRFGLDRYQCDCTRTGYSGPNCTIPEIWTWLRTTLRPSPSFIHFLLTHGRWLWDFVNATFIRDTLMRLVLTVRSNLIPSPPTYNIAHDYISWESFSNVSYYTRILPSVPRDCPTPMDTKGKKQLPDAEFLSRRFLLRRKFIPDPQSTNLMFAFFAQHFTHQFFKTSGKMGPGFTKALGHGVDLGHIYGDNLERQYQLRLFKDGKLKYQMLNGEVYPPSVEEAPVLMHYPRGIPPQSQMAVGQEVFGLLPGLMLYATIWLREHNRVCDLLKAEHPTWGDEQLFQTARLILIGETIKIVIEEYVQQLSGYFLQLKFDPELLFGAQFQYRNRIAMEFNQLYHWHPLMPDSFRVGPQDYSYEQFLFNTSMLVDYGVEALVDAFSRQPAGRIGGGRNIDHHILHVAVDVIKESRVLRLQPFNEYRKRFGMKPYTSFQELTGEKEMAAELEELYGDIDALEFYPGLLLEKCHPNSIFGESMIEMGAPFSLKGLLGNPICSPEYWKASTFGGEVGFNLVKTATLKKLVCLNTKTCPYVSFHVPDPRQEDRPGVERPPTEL

SaOS-2 (osteosarcoma) = assay: MTT cytotoxicity assay, SaOS-2; type: cell-based, human; details: read-out: IC50 Bone SaoS2
Summary of the method: as §2

[6] = system: pancreatic cancer cell line PANC-1; assay: MTT cytotoxicity assay, PANC-1; type: cell-based; details: read-out: IC50 Pancreas PANC-1
Summary of the method: as §1

Recombinant human COX-2 = biological target: T2, Recombinant human COX-2 (Homo sapiens, UniProt P35354); assay: biochemical; type: biochemical; details: for Selectivity ratio COX-2/COX-1: ratio of IC50 COX-2 to IC50 COX-1; for IC50: TMPD oxidation at 603 nm
T2 sequence (P35354 18-604): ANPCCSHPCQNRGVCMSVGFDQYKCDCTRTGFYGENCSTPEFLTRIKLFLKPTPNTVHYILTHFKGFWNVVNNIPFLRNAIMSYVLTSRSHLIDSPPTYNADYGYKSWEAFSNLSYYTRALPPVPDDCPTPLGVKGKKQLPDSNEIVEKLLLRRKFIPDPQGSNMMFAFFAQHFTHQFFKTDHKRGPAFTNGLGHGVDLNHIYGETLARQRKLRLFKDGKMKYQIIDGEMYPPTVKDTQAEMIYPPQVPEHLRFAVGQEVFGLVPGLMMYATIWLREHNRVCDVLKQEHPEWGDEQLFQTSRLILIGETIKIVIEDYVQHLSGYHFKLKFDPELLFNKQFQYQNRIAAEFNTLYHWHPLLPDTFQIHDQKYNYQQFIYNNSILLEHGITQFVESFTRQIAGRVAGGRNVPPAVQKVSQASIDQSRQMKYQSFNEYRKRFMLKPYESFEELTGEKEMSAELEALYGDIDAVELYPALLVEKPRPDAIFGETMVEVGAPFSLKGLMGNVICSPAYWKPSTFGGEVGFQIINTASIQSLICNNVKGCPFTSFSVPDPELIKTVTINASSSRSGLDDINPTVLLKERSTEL

MCF-7 (breast cancer) = assay: MTT cytotoxicity assay, MCF-7; type: cell-based, human; details: read-out: IC50 Breast MCF-7
Summary of the method: as §2

[7] = system: Lung cancer cell line A549; assay: MTT cytotoxicity assay, A549; type: cell-based
[8] = system: breast carcinoma cell line MDA-MB-468; assay: MTT cytotoxicity assay, MDA-MB-468; type: cell-based; details: read-out: IC50 Breast MDAMB-468
Summary of the method: as §1

mouse fibroblast KB-31 = assay: MTT cytotoxicity assay, KB-31; type: cell-based; details: KB 3-1, 72 h, read-out: IC50 Mouse fibroblast KB-31
Summary of the method: as §1

[9] = MTT, 72 h incubation, non-cancerous cell line
[10] = read-out: IC50 COX-1, COX-1 from Ram seminal vesicles, TMPD oxidation at 603 nm
[11] = read-out: IC50 COX-2, recombinant human COX-2
[12] = IC50 COX-2, recombinant human COX-2
[13] = Homo sapiens, A549, read-out: IC50 Lung A549

Compound	IC50 ([1]; MTT, 72 h incubation)	IC50 ([2]; MTT, 72 h incubation)	IC50 ([3]; MTT, 72 h incubation)	IC50 [4, 9]	IC50 ([5]; MTT, 72 h incubation)	IC50 (COX-1; [10])	Selectivity ratio COX-2/COX-1 (Recombinant human COX-2)	IC50 (mouse fibroblast KB-31)	IC50 ([1]; Homo sapiens, DU-145, 72 h)	IC50 ([2]; Homo sapiens, K562, 72 h)	IC50 ([3]; Homo sapiens, MDA-MB-231, 72 h)	IC50 ([4]; Homo sapiens, HEK293, 72 h)	IC50 ([5]; Homo sapiens, HCT-15, 72 h)	IC50 (COX-1)	IC50 (SaOS-2 (osteosarcoma); Homo sapiens, SAOS-2, 72 h)	IC50 ([6]; Homo sapiens, PANC-1, 72 h)	IC50 (Recombinant human COX-2; [12])	IC50 (MCF-7 (breast cancer); Homo sapiens, MCF7, 72 h)	IC50 [7, 13]	IC50 ([8]; Homo sapiens, MDA-MB-468, 72 h)	other results
4-(3-(4-Fluorophenyl)-3H-imidazo[4,5-b]pyridin-2-yl)-2-methoxyphenol [Compound 3d]	> 100 µM	57 µM	> 100 µM	> 100 µM	> 100 µM	42.7 ± 2.5 µM	0.60	–	–	–	–	–	–	–	–	–	–	–	–	–	IC50 (SaOS-2 (osteosarcoma); MTT, 72 h incubation): 71.5 µM; IC50 ([6]; MTT, 72 h incubation): > 100 µM; IC50 (Recombinant human COX-2; [11]): 25.6 ± 1 µM; IC50 (MCF-7 (breast cancer); MTT, 72 h incubation): 72 µM; IC50 ([7]; read-out: IC50 Lung A549, MTT): > 100 µM; IC50 ([8]; MTT, 72 h incubation): > 100 µM
5-(3-(3,4-Dimethoxyphenyl)-3H-imidazo[4,5-b]pyridin-2-yl)-2-methoxyphenol [Compound 3h]	> 100 µM	54.5 µM	> 100 µM	80 µM	66.9 µM	18.5 µM	0.83	–	–	–	–	–	–	–	–	–	–	–	–	–	IC50 (SaOS-2 (osteosarcoma); MTT, 72 h incubation): 59 µM; IC50 ([6]; MTT, 72 h incubation): 57.7 µM; IC50 (Recombinant human COX-2; [11]): 15.4 ± 3.1 µM; IC50 (MCF-7 (breast cancer); MTT, 72 h incubation): 53 µM; IC50 ([7]; read-out: IC50 Lung A549, MTT): > 100 µM; IC50 ([8]; MTT, 72 h incubation): > 100 µM
5-(3-(4-Fluorophenyl)-3H-imidazo[4,5-b]pyridin-2-yl)-2-methoxyphenol [Compound 3e]	> 100 µM	53 µM	> 100 µM	> 100 µM	> 100 µM	16.8 ± 0.1 µM	16.58	–	–	–	–	–	–	–	–	–	–	–	–	–	IC50 (SaOS-2 (osteosarcoma); MTT, 72 h incubation): 62.5 µM; IC50 ([6]; MTT, 72 h incubation): > 100 µM; IC50 (Recombinant human COX-2; [11]): 279 ± 7.2 µM; IC50 (MCF-7 (breast cancer); MTT, 72 h incubation): 60 µM; IC50 ([7]; read-out: IC50 Lung A549, MTT): > 100 µM; IC50 ([8]; MTT, 72 h incubation): 78.8 µM
Oc1cccc(-c2nc3cccnc3n2-c2ccc(F)cc2)c1 [Compound 3a, 3-(3-(4-Fluorophenyl)-3H-imidazo[4,5-b]pyridin-2-yl)phenol]	–	–	–	–	–	–	3.59	> 100 µM	> 100 µM	49 µM	> 100 µM	> 100 µM	> 100 µM	10 ± 0.01 µM	64 µM	> 100 µM	35.9 ± 2 µM	61.5 µM	> 100 µM	> 100 µM	–
COc1cccc(-c2nc3cccnc3n2-c2ccc(F)cc2)c1 [Compound 3b, 3-(4-Fluorophenyl)-2-(3-methoxyphenyl)-3H-imidazo[4,5-b]pyridine]	–	–	–	–	–	–	–	75 µM	> 100 µM	46 µM	> 100 µM	> 100 µM	> 100 µM	15 ± 0.13 µM	67 µM	> 100 µM	–	69 µM	> 100 µM	66.5 µM	–
Fc1ccc(-n2c(-c3cccc(C(F)(F)F)c3)nc3cccnc32)cc1 [Compound 3c, 3-(4-Fluorophenyl)-2-(3-(trifluoromethyl)phenyl)-3H-imidazo[4,5-b]pyridine]	–	–	–	–	–	–	0.42	> 100 µM	> 100 µM	42 µM	> 100 µM	> 100 µM	> 100 µM	36 ± 1.4 µM	52.5 µM	> 100 µM	15.1 ± 0.9 µM	44 µM	> 100 µM	> 100 µM	–
FC(F)(F)c1cccc(-c2nc3cccnc3n2-c2ccc(Cl)cc2)c1 [Compound 3f, 3-(4-Chlorophenyl)-2-(3-(trifluoromethyl)phenyl)-3H-imidazo[4,5-b]pyridine]	–	–	–	–	–	–	0.42	> 100 µM	> 100 µM	43 µM	> 100 µM	> 100 µM	> 100 µM	21.8 ± 1.1 µM	53.5 µM	> 100 µM	9.2 ± 0.02 µM	49.9 µM	> 100 µM	> 100 µM	selectivity for COX-2 over COX-1 (Recombinant human COX-2; from IC50 values against COX-2 and COX-1): 2 fold
COc1cc(-c2nc3cccnc3n2-c2ccc(Cl)cc2)cc(OC)c1OC [Compound 3g, 3-(4-Chlorophenyl)-2-(3,4,5-trimethoxyphenyl)-3H-imidazo[4,5-b]pyridine]	–	–	–	–	–	–	1.17	64.4 µM	> 100 µM	47 µM	> 100 µM	> 100 µM	> 100 µM	19.1 ± 0.3 µM	55 µM	83.5 µM	22.4 ± 2.5 µM	56 µM	> 100 µM	69.3 µM	–
